Data published in ChEMBL document CHEMBL1145581, “Design and synthesis of tetrahydroisoquinoline derivatives as potential multidrug resistance reversal agents in cancer” (Bioorg Med Chem Lett, 2008).
Activity calls are given as the source filed them. The calls are words filed in the database; no cut-off is given here.

Tests used:
P-gp (ABCB1) [1] = target: T1, P-gp (ABCB1) (Homo sapiens, UniProt P08183); assay: Inhibition of Pgp-mediated multidrug resistance activity in human MCF7/ADM cells assessed as Rh123 accumulation at 10 umol/L after 30 mins; format: cell-based; conditions: probe Rh123
How it was run: (§1)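 MCF-7/ADM cells were maintained with ADM 1 µM and seeded at 4 × 10⁴/ml. They were preincubated 30 min in serum-free RPMI 1640, then given compound (1, 3, 10 µM final) for 30 min. Rh123 10 µM final was added for a further 60 min at 37 °C. After PBS washes and Triton X-100 lysis, intracellular fluorescence was read at ex 488/em 535 nm. Triplicate. Inhibitory ratio = (treated − control)/control × 100, background-corrected.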

K562 = assay: Effect on membrane lipid fluidity in human K562 cells; format: functional, cell-based
How it was run: (§2)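 K562 and K562/A02 cells were grown in RPMI 1640 with 10% FCS and seeded at 1 × 10⁵/ml. They were exposed to 1, 3 or 10 µM compound (final) for 24 h, then washed and labelled with 2 µM DPH for 30 min. After washing, cells were held 10 min at 25 °C. Fluorescence polarization P was read at ex 357.6/em 428.7 nm, with P inversely related to membrane fluidity. Duplicate, ≥3 experiments.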

Rattus norvegicus [2] = assay: Toxicity in Sprague-Dawley rat assessed as ventricular fibrillation by measuring aconitine nitrate level at 2 mg.kg, iv by […]; format: organism-based, Cardiac ventricle; conditions: in vivo
How it was run: (§3)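 SD rats were anesthetized with urethane 1.2 g/kg ip, and compound in normal saline was given via the femoral vein. Two minutes later, aconitine nitrate was infused IV at constant rate by peristaltic pump. The aconitine dose at onset of premature beats, sustained tachycardia or fibrillation was determined by […]. n = 3.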

[3] = Antitumor activity against human K562/A02 cells xenografted in nude mouse at 8 mg/kg; format: functional
How it was run: (§4)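 SCID nude mice received subcutaneous axillary inoculation of log-phase K562/A02 cells at 1 × 10⁷/ml. The cells were maintained in RPMI 1640 with 10% FCS and ADM 1 µg/ml final. When tumors reached a mean diameter of 0.4–0.6 cm, mice were randomized into groups of ten. Drug was given IV three times weekly, alongside adriamycin; vehicle controls were included. Endpoint was tumor weight. Inhibition ratio was calculated relative to the ADM-alone group.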

Rattus norvegicus [4] = assay: Toxicity in Sprague-Dawley rat assessed as ventricular sustained tachycardia by measuring aconitine nitrate level at 2 mg.kg, iv by […]; format: organism-based, Cardiac ventricle; conditions: in vivo; how it was run: as §3
[5] = target: T2, ATP-dependent translocase ABCB1 (Rattus norvegicus, UniProt P43245); assay: Inhibition of Pgp-mediated multidrug resistance activity in rat RBMEC cells assessed as Rh123 accumulation at 10 umol/L after 90 mins; format: cell-based; conditions: 1.5 h, 10 µM
How it was run: (§5)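 Primary rat brain microvascular endothelial cells were grown in DF with 20% FCS to a 90% confluent monolayer. They were preincubated 30 min in serum-free DF. Compound (1, 3, 10 µM final) and Rh123 5 µM final were then added for 90 min, with cells collected at different times. Washed cells were lysed with Triton X-100 and fluorescence read at 488/535 nm. Values were normalized to Coomassie protein. Duplicate, ≥3 experiments.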

[6] = target: T2, ATP-dependent translocase ABCB1; assay: Inhibition of Pgp-mediated multidrug resistance activity in rat RBMEC cells assessed as Rh123 accumulation at 1 umol/L after 90 mins; format: cell-based; conditions: 1.5 h, 1 µM; how it was run: as §5
P-gp (ABCB1) [7] = target: T1, P-gp (ABCB1); assay: Inhibition of Pgp-mediated multidrug resistance activity in human MCF7/ADM cells assessed as Rh123 accumulation at 3 umol/L after 30 mins; format: cell-based; conditions: probe Rh123; how it was run: as §1
Rattus norvegicus [8] = assay: Toxicity in Sprague-Dawley rat assessed as ventricular permeature beat by measuring aconitine nitrate level at 2 mg.kg, iv by […]; format: organism-based, Cardiac ventricle; conditions: in vivo
[9] = target: T2, ATP-dependent translocase ABCB1; assay: Inhibition of Pgp-mediated multidrug resistance activity in rat RBMEC cells assessed as Rh123 accumulation at 3 umol/L after 90 mins; format: cell-based; conditions: 1.5 h, 3 µM; how it was run: as §5
Aorta = assay: Toxicity in Sprague-Dawley rat aorta assessed as vascular contractile activity; format: tissue-based; conditions: in vitro
How it was run: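 Aortic rings came from SD rats (250–350 g) and were kept at 37 °C under 95% O₂/5% CO₂. Isometric tension was recorded. After 60 min equilibration, rings were contracted with 20 or 80 mM KCl. Drug was then added in increasing concentrations until maximal relaxation. Relaxation was expressed as % of the KCl contraction.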

[10] = Antitumor activity against human K562/A02 cells xenografted in nude mouse at 2 mg/kg; format: functional; how it was run: as §4
K562/A02 = assay: Decrease in membrane lipid fluidity in human K562/A02 cells at 10 umol/L; format: functional, cell-based; how it was run: as §2
P-gp (ABCB1) [11] = target: T1, P-gp (ABCB1); assay: Inhibition of Pgp-mediated multidrug resistance activity in human MCF7/ADM cells assessed as Rh123 accumulation at 1 umol/L after 30 mins; format: cell-based; conditions: probe Rh123; how it was run: as §1
[12] = Antitumor activity against human K562/A02 cells xenografted in nude mouse assessed as tumor weight at 2 mg/kg; format: functional; how it was run: as §4

T1 sequence (P08183 whole entry): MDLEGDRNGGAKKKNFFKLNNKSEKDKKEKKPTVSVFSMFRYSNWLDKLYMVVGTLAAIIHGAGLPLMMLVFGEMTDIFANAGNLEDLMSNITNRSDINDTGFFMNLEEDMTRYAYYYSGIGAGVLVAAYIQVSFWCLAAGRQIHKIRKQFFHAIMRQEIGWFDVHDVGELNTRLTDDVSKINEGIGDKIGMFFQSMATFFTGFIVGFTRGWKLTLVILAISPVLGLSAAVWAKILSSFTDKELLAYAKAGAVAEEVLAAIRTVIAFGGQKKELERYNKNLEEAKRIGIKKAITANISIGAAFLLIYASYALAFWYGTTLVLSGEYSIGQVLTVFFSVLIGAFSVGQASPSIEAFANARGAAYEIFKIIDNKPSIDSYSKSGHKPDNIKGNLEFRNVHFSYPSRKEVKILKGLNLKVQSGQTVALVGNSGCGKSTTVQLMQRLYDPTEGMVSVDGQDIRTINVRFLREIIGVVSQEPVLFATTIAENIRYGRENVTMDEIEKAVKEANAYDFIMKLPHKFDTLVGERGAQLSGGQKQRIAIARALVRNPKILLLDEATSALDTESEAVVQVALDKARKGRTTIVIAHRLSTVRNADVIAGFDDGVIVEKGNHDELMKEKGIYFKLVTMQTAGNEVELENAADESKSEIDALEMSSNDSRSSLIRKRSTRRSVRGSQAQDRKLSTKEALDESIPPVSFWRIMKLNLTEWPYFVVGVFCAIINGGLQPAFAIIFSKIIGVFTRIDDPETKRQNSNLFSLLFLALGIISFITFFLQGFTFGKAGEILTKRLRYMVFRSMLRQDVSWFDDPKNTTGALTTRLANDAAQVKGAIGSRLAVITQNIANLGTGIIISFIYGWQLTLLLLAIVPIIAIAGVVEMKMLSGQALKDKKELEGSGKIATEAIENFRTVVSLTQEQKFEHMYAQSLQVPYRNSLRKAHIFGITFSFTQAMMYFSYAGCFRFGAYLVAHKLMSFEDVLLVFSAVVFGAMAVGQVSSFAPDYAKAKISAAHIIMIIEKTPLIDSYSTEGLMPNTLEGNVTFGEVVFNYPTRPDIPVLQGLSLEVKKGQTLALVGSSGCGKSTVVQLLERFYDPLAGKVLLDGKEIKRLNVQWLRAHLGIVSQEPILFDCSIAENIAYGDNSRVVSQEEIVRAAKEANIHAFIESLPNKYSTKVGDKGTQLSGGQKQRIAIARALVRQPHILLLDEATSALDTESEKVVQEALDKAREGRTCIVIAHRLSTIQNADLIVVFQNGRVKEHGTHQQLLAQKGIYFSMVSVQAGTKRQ
T2 sequence (P43245 whole entry): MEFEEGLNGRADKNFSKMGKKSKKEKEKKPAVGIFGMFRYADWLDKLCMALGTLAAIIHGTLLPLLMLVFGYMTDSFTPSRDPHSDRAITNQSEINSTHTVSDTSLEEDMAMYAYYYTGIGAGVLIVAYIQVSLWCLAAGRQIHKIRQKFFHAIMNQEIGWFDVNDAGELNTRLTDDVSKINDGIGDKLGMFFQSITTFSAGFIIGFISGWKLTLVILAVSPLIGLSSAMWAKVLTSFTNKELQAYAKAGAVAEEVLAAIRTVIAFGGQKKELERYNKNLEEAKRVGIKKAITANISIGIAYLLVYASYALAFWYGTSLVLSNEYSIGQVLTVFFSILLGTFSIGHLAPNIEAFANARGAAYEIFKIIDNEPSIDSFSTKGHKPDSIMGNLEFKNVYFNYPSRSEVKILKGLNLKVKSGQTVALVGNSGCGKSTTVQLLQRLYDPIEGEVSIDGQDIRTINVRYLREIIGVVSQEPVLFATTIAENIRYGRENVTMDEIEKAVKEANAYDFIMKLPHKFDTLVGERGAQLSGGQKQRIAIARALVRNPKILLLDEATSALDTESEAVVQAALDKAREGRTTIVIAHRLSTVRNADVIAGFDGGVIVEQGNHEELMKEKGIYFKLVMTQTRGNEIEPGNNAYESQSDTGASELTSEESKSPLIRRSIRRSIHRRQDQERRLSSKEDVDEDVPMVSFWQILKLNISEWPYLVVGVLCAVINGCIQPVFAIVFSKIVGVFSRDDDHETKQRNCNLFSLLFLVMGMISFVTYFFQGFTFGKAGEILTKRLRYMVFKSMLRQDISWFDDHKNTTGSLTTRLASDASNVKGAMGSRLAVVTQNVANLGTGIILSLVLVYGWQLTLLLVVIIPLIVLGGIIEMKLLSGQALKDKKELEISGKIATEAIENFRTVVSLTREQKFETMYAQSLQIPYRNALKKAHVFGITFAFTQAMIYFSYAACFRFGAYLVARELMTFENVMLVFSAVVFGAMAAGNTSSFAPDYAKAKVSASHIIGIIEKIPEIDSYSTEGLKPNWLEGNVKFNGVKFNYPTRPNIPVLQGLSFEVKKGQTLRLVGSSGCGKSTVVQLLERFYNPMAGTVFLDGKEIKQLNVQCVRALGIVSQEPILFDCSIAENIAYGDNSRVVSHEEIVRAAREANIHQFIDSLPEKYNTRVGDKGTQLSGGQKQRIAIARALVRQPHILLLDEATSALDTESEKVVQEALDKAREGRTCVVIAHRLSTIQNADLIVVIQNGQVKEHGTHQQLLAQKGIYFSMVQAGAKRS

With `COc1ccc(CCN(C)CCCC(C#N)(c2ccc(OC)c(OC)c2)C(C)C)cc1OC` (stereo unspecified) [VERAPAMIL] the inhibition at 0.5 h, 10 µM (P-gp (ABCB1) [1]) was 98.7%, the Activity (K562) was “inactive” and the Activity (Rattus norvegicus [2]) was 55 µg/kg. The inhibition in vivo at 8 mg/kg [3] was -66.4%, the Activity (Rattus norvegicus [4]) was 44 µg/kg and the Activity [5] was “Active”.
In the case of `CCCCCCCCN/C(=N/C#N)N1CCc2cc(OC)c(OC)cc2C1Cc1ccc(OC)c(OC)c1` (stereo unspecified), the inhibition at 0.5 h, 10 µM (P-gp (ABCB1) [1]) was 69.3%, the Activity [6] was “Active” and the inhibition at 0.5 h, 3 µM (P-gp (ABCB1) [7]) was 60.5%. For the same compound, the Activity (Rattus norvegicus [8]) was 22.4 µg/kg, the Activity [9] was “Active” and the Activity (Aorta) was “Not Active”. The Activity (K562) was “inactive”, the Activity (Rattus norvegicus [2]) was 31.5 µg/kg and the inhibition in vivo at 2 mg/kg [10] was -62.2%. The inhibition in vivo at 8 mg/kg [3] was -59.5%, the Activity (K562/A02) was “Active” and the Activity (Rattus norvegicus [4]) was 26.7 µg/kg. The inhibition at 0.5 h, 1 µM (P-gp (ABCB1) [11]) was 35.2% and the Activity [5] was “Active”.
`COc1cccc2c1C(=O)c1c(O)c3c(c(O)c1C2=O)C[C@@](O)(C(=O)CO)C[C@@H]3O[C@H]1C[C@H](N)[C@H](O)[C@H](C)O1` [DOXORUBICIN] gave an Activity [12] of 2.17 g.
